Here are results for three molecules from PMC11252475 (Acta Pharmaceutica Sinica. B, 2024).

One series concerns SD rats. Put plainly: Systemic toxicity, subcutaneous injection. It is filed as in vivo, rat. The settings on record: TI = LD50/ED50, s.c.
Series [1] is described as follows: Systemic toxicity, subcutaneous injection. It counts as in vivo, rat. The settings on record: Sprague-Dawley, rat, in vivo, sc.
In series [2] the test system is rats. As to the kind of experiment: Plantar incisional pain model. It counts as in vivo, rat. The settings on record: 0.2 mL near incision. The gist of the method:
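Rats with a plantar incision received test compound or saline, 0.2 mL, near the incision. Local anesthesia was assessed by von Frey stimulation of the lateral sole.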

In series [3] the test system is NaV currents in rat dorsal root ganglion (DRG) neurons. As to the kind of experiment: Whole-cell patch clamp, sodium current in DRG neurons. It is filed as cell-based. The settings on record: for IC50: F-11 rat/mouse fusion cell line, DRG neuron, read-out: IC50 sodium current. The gist of the method: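 Male rat DRG neurons (180–200 g donors) were dissociated with collagenase IV (2 mg/mL) then trypsin (10 mg/mL) for 30 min, plated on poly-L-lysine and grown in Neurobasal with FBS and B27. Whole-cell voltage clamp used 3–4 MΩ electrodes. I/V steps ran from −90 to +40 mV in 10 mV increments, 50 ms each.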
A general note: Patch clamp records ionic current or voltage across a cell membrane.

The test system of series [4] is rats. Put plainly: Gingival incision pain model. It counts as in vivo, rat. The gist of the method: (§1)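 Oral pain models in rats under 1%–3% isoflurane, with test compound given as local anesthetic. Food intake and body-weight change were measured on a precision balance over 24 h. Facial grooming was video-recorded for 1 h after dosing.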
The subject of series [5] is rats. As to the kind of experiment: CFA-induced chronic plantar inflammatory pain model. It is filed as in vivo, rat. The settings on record: 62.3 mmol/L, 0.2 mL subcutaneous at swollen foot. The gist of the method:
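Male SD rats (6–8 weeks, 250–300 g) under 1%–3% isoflurane had CFA injected into the right foot. Test compound (62.3 mmol/L, 0.2 mL) or equal-volume saline was given s.c. at the swollen site. Electronic von Frey stimulation to the side of the foot every 10 min after onset. Anesthesia failed when the value fell to half the limb-weight-to-baseline difference or below.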

For another series, the target named is NaV1.5 (Homo sapiens, UniProt Q14524). Put plainly: Cell membrane chromatography. It is filed as binding. The settings on record: capacity factor k′; reflects potential cardiac toxicity; k′ < 0 labeled as 0.
Sequence of NaV1.5 (Q14524 whole entry): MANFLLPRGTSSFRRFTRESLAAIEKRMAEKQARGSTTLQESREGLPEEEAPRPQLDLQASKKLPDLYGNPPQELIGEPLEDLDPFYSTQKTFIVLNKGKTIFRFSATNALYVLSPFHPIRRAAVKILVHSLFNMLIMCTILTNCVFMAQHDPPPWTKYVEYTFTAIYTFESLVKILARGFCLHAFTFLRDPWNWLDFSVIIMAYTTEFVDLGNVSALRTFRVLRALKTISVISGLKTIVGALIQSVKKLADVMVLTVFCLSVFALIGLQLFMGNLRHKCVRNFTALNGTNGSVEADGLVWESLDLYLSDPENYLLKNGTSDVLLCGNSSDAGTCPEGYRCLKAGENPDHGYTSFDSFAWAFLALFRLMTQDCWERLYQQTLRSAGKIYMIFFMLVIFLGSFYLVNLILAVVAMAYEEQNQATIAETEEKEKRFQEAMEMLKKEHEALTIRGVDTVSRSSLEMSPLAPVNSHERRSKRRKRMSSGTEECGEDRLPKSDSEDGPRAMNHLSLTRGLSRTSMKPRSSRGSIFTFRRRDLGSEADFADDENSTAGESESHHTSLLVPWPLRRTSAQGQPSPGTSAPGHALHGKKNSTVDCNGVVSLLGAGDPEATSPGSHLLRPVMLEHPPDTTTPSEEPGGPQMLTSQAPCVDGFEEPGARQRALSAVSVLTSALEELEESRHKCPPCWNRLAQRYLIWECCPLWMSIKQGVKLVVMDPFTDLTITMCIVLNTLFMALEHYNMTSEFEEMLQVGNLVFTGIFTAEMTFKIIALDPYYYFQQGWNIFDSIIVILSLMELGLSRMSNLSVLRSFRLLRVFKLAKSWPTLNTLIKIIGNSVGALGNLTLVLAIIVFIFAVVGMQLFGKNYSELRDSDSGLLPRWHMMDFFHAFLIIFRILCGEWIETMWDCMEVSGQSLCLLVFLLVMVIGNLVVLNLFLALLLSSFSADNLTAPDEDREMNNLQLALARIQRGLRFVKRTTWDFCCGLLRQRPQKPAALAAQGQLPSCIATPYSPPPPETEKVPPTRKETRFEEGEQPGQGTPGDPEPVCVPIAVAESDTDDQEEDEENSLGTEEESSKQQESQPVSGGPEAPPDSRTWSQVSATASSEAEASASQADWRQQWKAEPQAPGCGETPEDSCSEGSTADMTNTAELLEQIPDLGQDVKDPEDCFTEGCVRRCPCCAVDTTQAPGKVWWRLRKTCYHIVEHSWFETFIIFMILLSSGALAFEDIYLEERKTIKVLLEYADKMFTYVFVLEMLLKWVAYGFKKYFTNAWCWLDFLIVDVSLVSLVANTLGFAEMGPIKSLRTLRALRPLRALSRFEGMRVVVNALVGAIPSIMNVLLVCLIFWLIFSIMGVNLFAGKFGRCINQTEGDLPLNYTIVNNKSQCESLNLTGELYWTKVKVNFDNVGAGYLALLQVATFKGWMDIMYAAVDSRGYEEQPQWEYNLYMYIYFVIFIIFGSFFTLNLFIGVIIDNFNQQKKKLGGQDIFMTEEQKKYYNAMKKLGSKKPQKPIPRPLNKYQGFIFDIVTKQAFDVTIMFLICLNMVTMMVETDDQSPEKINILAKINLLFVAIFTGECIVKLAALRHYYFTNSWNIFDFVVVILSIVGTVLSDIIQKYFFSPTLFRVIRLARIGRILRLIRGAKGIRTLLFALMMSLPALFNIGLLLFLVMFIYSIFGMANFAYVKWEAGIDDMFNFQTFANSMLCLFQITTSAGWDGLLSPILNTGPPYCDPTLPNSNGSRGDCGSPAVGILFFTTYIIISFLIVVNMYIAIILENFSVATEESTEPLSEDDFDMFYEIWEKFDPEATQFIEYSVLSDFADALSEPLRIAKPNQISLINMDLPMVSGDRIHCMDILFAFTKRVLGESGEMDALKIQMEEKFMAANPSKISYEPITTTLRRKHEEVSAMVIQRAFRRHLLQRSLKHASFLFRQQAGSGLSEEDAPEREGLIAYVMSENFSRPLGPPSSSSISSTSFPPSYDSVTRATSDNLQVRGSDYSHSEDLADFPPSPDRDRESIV
Series [6] in a line: Systemic toxicity, intravenous. The settings on record: ICR, mouse, in vivo.
Series [7] deals with rats. As to the kind of experiment: Cutaneous trunci pinprick model. It counts as in vivo, rat. The settings on record: 62.3 mmol/L, subcutaneous. Summed up:
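Male SD rats under 1%–3% isoflurane had about 6 cm × 6 cm of back shaved, swabbed with alcohol and split into four areas. Test compound (62.3 mmol/L) was given by s.c. infiltration. Pinprick scored 1 for no response and 0 for response. Duration ran from onset to expiration, expressed as mean-score MPE. Effective block was ≥50% MPE; complete block was 100% MPE.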

The test system of series [8] is rats. Put plainly: Sciatic nerve block model. It is filed as in vivo, rat. The settings on record: 62.3 mmol/L near sciatic nerve; for motor block duration: extensor postural thrust; for duration of effective sensory blockade: hotplate test. The gist of the method:
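Test compound (62.3 mmol/L) was injected near the sciatic nerve. Hind limbs were tested every 30 min until back to pre-test baseline. Sensory: paw withdrawal latency on a 55 °C hotplate, timed by stopwatch. Motor: extensor postural thrust in grams on a digital balance. Recovery was 50% of baseline.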

For a further series, the system named is NLRP3 inflammasome. As to the kind of experiment: NLRP3 inflammasome activation after LPS. It is filed as cell-based, rat. The gist of the method: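 DRG neurons and NGF-differentiated PC12 cells, with LPS given before or together with test compound. ASC specks: 3% paraformaldehyde 15 min, 0.5% Triton X-100 15 min, 5% BSA 2 h, anti-ASC 1:200 overnight at 4 °C, secondary 1:500 1 h in the dark, DAPI, fluorescence microscopy. Western blot: PVDF, 5% milk 2 h, anti-NLRP3 and anti-caspase-1 1:1000 overnight at 4 °C.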

Another series relates to IL-1β, IL-6, TNFα. As to the kind of experiment: LPS-induced inflammatory factor expression. It is filed as cell-based, rat. The settings on record: LPS 24 h, DRG neurons and PC12 cells; similar to LD, stronger than AT.
Another series concerns DRG neurons. Put plainly: LPS-induced ROS production, cytoplasmic mtDNA release, 8-OHdG. It is filed as cell-based, rat. The settings on record: PC12 cells.
The next series deals with hERG channel (Homo sapiens, UniProt Q12809). Put plainly: hERG potassium current inhibition. It is filed as cell-based. For orientation: The hERG channel carries a current that helps repolarise heart muscle cells.
Sequence of hERG channel (Q12809 whole entry): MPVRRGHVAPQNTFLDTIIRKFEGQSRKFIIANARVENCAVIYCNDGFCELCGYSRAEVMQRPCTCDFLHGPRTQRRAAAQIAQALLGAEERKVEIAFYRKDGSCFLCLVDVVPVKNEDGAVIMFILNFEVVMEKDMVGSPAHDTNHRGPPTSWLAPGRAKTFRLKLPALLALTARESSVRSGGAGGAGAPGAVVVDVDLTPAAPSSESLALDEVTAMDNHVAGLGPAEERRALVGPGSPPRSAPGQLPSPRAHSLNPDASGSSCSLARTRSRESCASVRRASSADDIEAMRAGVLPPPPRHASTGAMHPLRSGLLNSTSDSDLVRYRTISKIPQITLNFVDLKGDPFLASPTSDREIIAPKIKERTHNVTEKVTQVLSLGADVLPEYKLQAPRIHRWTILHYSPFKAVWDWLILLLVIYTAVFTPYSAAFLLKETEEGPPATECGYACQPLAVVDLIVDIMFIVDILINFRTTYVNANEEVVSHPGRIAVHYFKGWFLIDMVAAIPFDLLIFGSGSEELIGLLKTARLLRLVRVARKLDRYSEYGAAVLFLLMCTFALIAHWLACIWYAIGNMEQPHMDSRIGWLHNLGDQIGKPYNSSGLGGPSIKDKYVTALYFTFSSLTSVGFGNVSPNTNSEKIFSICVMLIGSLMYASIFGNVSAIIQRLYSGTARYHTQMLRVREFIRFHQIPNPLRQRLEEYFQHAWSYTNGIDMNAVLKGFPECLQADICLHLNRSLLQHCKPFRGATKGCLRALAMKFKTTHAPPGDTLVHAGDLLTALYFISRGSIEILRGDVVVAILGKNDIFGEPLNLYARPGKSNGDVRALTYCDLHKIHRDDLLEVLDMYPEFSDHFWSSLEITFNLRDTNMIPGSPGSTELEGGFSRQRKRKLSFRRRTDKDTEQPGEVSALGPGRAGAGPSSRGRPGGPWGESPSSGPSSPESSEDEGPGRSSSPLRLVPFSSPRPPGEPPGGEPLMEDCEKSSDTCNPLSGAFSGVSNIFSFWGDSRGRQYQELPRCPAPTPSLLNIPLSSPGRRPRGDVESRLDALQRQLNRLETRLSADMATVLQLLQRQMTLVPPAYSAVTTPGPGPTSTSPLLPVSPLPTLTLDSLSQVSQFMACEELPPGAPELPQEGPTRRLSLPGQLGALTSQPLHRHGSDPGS
Series [9] is described as follows: in vitro. It is filed as in vitro ADME. The settings on record: human, microsomes, pH 7.4.
Series [10] deals with NaV currents in rat trigeminal neuron (TG) neurons. As to the kind of experiment: Whole-cell patch clamp, sodium current in TG neurons. It counts as cell-based.
A short description of series [11]: Pharmacokinetics after subcutaneous injection. It counts as in vivo. The settings on record: male, Sprague-Dawley, rat, plasma, sc, 62.3 mmol/L.
Series [12] in a line: in vitro. It is filed as in vitro ADME. The settings on record: rat, microsomes, pH 7.4.
Series [13] concerns rats. As to the kind of experiment: Tooth extraction pain model. It is filed as in vivo, rat. Summed up: as §1
The test system of series [14] is rats. As to the kind of experiment: Local anesthetic toxicity, blood biochemistry and organ pathology. It counts as in vivo, rat. Summed up:
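Test compound was given in the rat sciatic nerve block model. Rats were killed at 7 and 14 days. Sciatic nerve and surrounding tissue were HE-stained and inflammatory cells counted in equal-sized areas (nerve:surrounding 1:1). Serum ALT, AST, LDH, α-HBDH, CREA and UREA were run on an automatic analyser. Heart, liver and kidney were HE-stained for pathology.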

In series [15] the test system is rats. Put plainly: Dental pulp injury pain model. It is filed as in vivo, rat. The settings on record: compared with AT. The gist of the method: as §1

Each structure is given as a SMILES string.

A word on the LD50: it is the dose at which mortality reaches 50%. By IC50 is commonly meant the midpoint of a concentration-inhibition curve. As to `CCCNC(C)C(=O)Nc1c(C)csc1C(=O)OC` (centres unmarked) [AT, Methyl 4-methyl-3-(2-(propylamino)propanamido)thiophene-2-carboxylate, reference compound], the TI in the series with SD rats is listed as 125.83. For the same molecule, the LD50 at 24 h in series [1] was found to be 598 mg/kg. Further, the “anesthesia result in acute inflammation model through plantar incision” value (from here on “anesthesia result”) in the series on rats [2] is “underperformed”. The IC50 in [3] stood at 71.2 ± 3.06 µM. The face grooming frequency result in the series with rats [4] was “significantly lowered”. For the same molecule, in the series on rats [5], the “duration of action (anesthesia) under CFA-induced chronic inflammation” value was 30 min. Moreover, the “k′ NaV1.5” value at NaV1.5 is 63. This molecule also yielded an LD50 in series [6] of 38.3 mg/kg. Moreover, the subcutaneous infiltration duration in the series with rats [7] worked out at 120 min. In addition, the motor block duration with rats [8] is 90 min.

On to `COC(=O)c1scc(C)c1NC(=O)C(C)N1CCN(C(C)C)CC1` (centres unmarked) [AT-13, Methyl 3-(2-(4-isopropylpiperazin-1-yl)propanamido)-4-methylthiophene-2-carboxylate], for which the “anesthesia result” value in the series on rats [2] is listed as “improved results”. Moreover, on NaV1.5, the “k′ NaV1.5” value turned out to be 23.2. The subcutaneous infiltration duration in the series on rats [7] is 275 min. Also, in the series on rats [8], the motor block duration came out at 140 min and the “duration of effective sensory blockade” value was 145 min.

By inhibition is commonly meant the relative decrease from the control value, in per cent. As usually defined, the half-life is the time needed for the level to fall by half in the phase considered. Broadly, the AUC(0-t) is exposure summed from dosing to a finite time, without extrapolation to infinity. A lower AUC(0-t) goes with less exposure. By Tmax is commonly meant the time from dosing to the highest level. In the case of `CCCCN1CCN(C(C)C(=O)Nc2c(C)csc2C(=O)OC)CC1` (centres unmarked) [AT-17, Methyl 3-(2-(4-butylpiperazin-1-yl)propanamido)-4-methylthiophene-2-carboxylate], the TI with SD rats is reported as 149.17. The molecule also returned a 50% lethal dose (LD50) at 24 h in series [1] of 424 mg/kg. Moreover, the “LPS-induced ASC speck formation” value in the series with NLRP3 inflammasome (DRG neurons, PC12 cells) was “inhibits”. Also, the “NLRP3, ASC, and pro-Casp1 expression” value with NLRP3 inflammasome (LPS, acute and chronic conditions) is “modestly reduced”. In addition, the “anesthesia result” value in the series with rats [2] is reported as “improved results”. In addition, the “inflammatory factors (IL-1β, IL-6, TNFα) expression” value in the series with IL-1β, IL-6, TNFα is given as “significantly inhibited”. For the same molecule, in series [3], the IC50 was 31.6 ± 2.07 µM. Moreover, in series [3] (rat DRG neurons), the “reduction in the peak current compared to AT (I‒V relationship)” value is reported as 36.35%. Besides, in the series on DRG neurons, the “LPS-induced ROS production, cytoplasmic mtDNA release, and 8-OHdG levels” value is “reduced”. For the same molecule, the inhibition at 100 μM/L against hERG channel worked out at 38%. For the same molecule, the face grooming frequency result with rats [4] was “significantly lowered”. Further, in the series with rats [4] (compared with AT), the “recovery in body weight and food intake” value is recorded as “more pronounced recovery”. Besides, the half-life in the series “in vitro [9]” is 1.25 h. The “reduction in peak current compared to AT (I‒V relationship)” value in [10] stood at 10.56%. Besides, in series [11], the AUC(0-t) is 5550 ng·h/mL, the Tmax worked out at 1 h and the half-life is 0.823 h. In addition, the half-life in “in vitro [12]” was 1.03 h. For the same molecule, the “weight loss and food intake” value in the series with rats [13] was “significantly mitigating”. Further, in the series on rats [5], the “duration of action (anesthesia) under CFA-induced chronic inflammation” value worked out at 83.3 min. The “ALT, AST, LDH, α-HBDH, CREA, UREA levels vs control group” value in the series on rats [14] (rats, 7 days and 14 days post-administration) is listed as “no marked differences”. Moreover, in the series on rats [14] (rats, local administration to the sciatic nerve), the “pathological assessment of heart, liver, and kidney vs control group” value is reported as “no significant pathological changes”. Further, the “number of inflammatory cells in tissues compared with AT” value with rats [14] (sciatic nerve block model, HE, ImageJ) is on record as “significantly lower”. Also, at NaV1.5, the “k′ NaV1.5” value amounted to 22.4. Also, in series [6], the LD50 came out at 43.5 mg/kg. The subcutaneous infiltration duration in the series on rats [7] is 400 min. For the same molecule, the “weight loss and pain-related decreases in food intake” value in the series on rats [15] is recorded as “more effective”. In the series on rats [8], the motor block duration is reported as 260 min and the “duration of effective sensory blockade” value is given as 200 min.
